For one compound, MIC, MIC50 and MIC90 results are on record in ChEMBL document CHEMBL1255469, “In vitro activity of a new isothiazoloquinolone, ACH-702, against Mycobacterium tuberculosis and other mycobacteria” (2010).

Converted amounts (≈) assume the structure as drawn.

By MIC is commonly meant the lowest concentration found to suppress growth. A lower MIC goes with inhibition by little substance. As usually defined, the MIC50 is the lowest concentration that inhibits either 50% of growth or 50% of the strains tested, depending on the study. By MIC90 is commonly meant an inhibitory concentration at the 90% level, which refers to growth in some studies and to a panel of isolates in others. A low value points to higher susceptibility.

Type in all cases: functional
One assay concerns Mycobacterium gordonae. Kind of assay: Antimicrobial activity against Mycobacterium gordonae after 7 days by broth microdilution assay. The conditions noted are these: 168 h. In a few lines: (§1)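 Slowly growing mycobacteria were identified by phenotype and hsp65 PCR-RFLP. MIC by CLSI broth microdilution in cation-adjusted Mueller-Hinton broth with OADC supplement at a final 10%. Final drug range 0.06 to 16 μg/ml. Read after 7 days at 35°C. S. aureus ATCC 29213 was run as a quality control with each plate lot.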
(In broth dilution the organism is exposed to a series of concentrations in liquid medium.)

In assay [1] the test system is Mycolicibacterium fortuitum. Kind of assay: Antimicrobial activity against Mycobacterium fortuitum clinical isolates after 7 days by broth microdilution assay. Conditions: 168 h.
Assay [2] relates to Mycobacterium avium complex sp. Kind of assay: Antimicrobial activity against Mycobacterium avium complex clinical isolates after 7 days by broth microdilution assay. The conditions noted are these: 168 h. The procedure, abridged:
as §1

Assay [3] concerns Mycobacteroides abscessus. Kind of assay: Antimicrobial activity against Mycobacterium abscessus clinical isolates after 7 days by broth microdilution assay. The conditions noted are these: 168 h.
For the next assay, the system named is Staphylococcus aureus. Kind of assay: Antimicrobial activity against Staphylococcus aureus ATCC 29213 after 72 hrs by broth microdilution assay. The conditions noted are these: ATCC 29213, 72 h.
Assay [4] has as its system Mycobacterium tuberculosis. Briefly: Antimicrobial activity against isoniazid and rifampin-susceptible Mycobacterium tuberculosis clinical isolates after 7 days by broth microdilution assay. The conditions noted are these: 168 h. The procedure, abridged: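 Alamar Blue broth microdilution in 7H9GC broth (Middlebrook 7H9 base, glycerol, Casitone, 10% OADC). Drug stock 1 mg/ml in 100% DMSO, diluted in broth to a final 0.03 to 8 μg/ml. M. tuberculosis H37Rv served as the susceptible-strain control. Isoniazid and rifampin resistance was assigned beforehand by the proportion method.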

For the next assay, the system named is Mycobacteroides chelonae. Briefly: Antimicrobial activity against Mycobacterium chelonae clinical isolates after 7 days by broth microdilution assay. Conditions: 168 h.
A further assay concerns Mycobacterium kansasii. Briefly: Antimicrobial activity against Mycobacterium kansasii after 7 days by broth microdilution assay. Conditions: 168 h. In a few lines: as §1

Consider `COc1c(N2CC[C@@H](C(C)(C)N)C2)c(F)cc2c(=O)c3c(=O)[nH]sc3n(C3CC3)c12`, for which the MIC with Mycobacterium gordonae was 0.12 µg/mL (≈ 0.277 µM); in assay [3], 16 µg/mL (≈ 37 µM); with Staphylococcus aureus, ≤ 0.06 µg/mL; in the assay on Mycobacteroides chelonae, 8 µg/mL (≈ 18.5 µM); against Mycobacterium kansasii, 0.12 µg/mL (≈ 0.277 µM). In addition, the MIC50 in assay [1] was ≤ 0.0625 µg/mL; in assay [2], 0.25 µg/mL (≈ 0.578 µM); in assay [4] it was 0.0625 µg/mL (≈ 0.145 µM). The MIC90 in assay [1] was ≤ 0.0625 µg/mL; in assay [2] it was 4 µg/mL (≈ 9.25 µM); in assay [4], 0.125 µg/mL (≈ 0.289 µM).
